The term MIC denotes the lowest concentration found to suppress growth. Higher therefore signals a less susceptible organism.

Drawing on ChEMBL document CHEMBL1649147, “Antistaphylococcal activity of dihydrophthalazine antifolates, a family of novel antibacterial drugs” (2009), this text covers MIC for three compounds.

SMILES strings stand for the structures. Values after ≈ are worked out from the molar mass of the structure shown.

Holding throughout (type): functional
Assay [1] relates to Staphylococcus epidermidis. The experiment in a line: Antibacterial activity against coagulase-negative Staphylococcus epidermidis 225 after 38 passages by agar dilution method. In a few lines:
(§1)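 Serial passage under drug. Inoculum was ~1 × 10^6 CFU/ml from overnight MHA growth, in 1 ml MHB at 35°C for 24 h. Drug ranged from 4 log2 steps above to 3 log2 steps below the MIC. […] MIC change is given as log2 steps.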
(In agar dilution, organisms are placed on agar that contains the substance at set levels.)

Assay [2] relates to Staphylococcus aureus. The experiment in a line: Antibacterial activity against methicillin-resistant and vancomycin-resistant Staphylococcus aureus VRS1 after 20 passages by agar dilution method. Put shortly: (§2)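 Daily serial passage for up to 50 days at 35°C for 24 h in 1 ml MHB. […] Each transfer used 10 µl from the tube nearest the MIC (1–2 dilutions below) with the same turbidity as the drug-free control. […] MICs were measured by agar dilution, with changes given as log2 steps.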

Assay [3] relates to Staphylococcus epidermidis. Description: Antibacterial activity against methicillin-susceptible coagulase-negative Staphylococcus epidermidis 057 after 15 passages by agar dilution method. Put shortly: as §2
Assay [4] concerns Staphylococcus epidermidis. The experiment in a line: Antibacterial activity against methicillin-resistant, Linezolid non-susceptible coagulase-negative Staphylococcus epidermidis 345 after 33 passages by agar dilution method. In a few lines:
as §2

The test system of assay [5] is Staphylococcus epidermidis. Description: Antibacterial activity against methicillin-susceptible coagulase-negative Staphylococcus epidermidis 057 after 23 passages by agar dilution method. Put shortly: as §2
Assay [6] deals with Staphylococcus aureus. Description: Antibacterial activity against methicillin-resistant Staphylococcus aureus 145 after 50 passages by agar dilution method. In a few lines:
as §1

Assay [7] concerns Staphylococcus aureus. The experiment in a line: Antibacterial activity against Staphylococcus aureus 145 after 50 passages by agar dilution method. Put shortly:
as §1

Assay [8] relates to Staphylococcus aureus. Description: Antibacterial activity against Staphylococcus aureus 145 after 37 passages by agar dilution method. Put shortly: as §1
The subject of assay [9] is Staphylococcus epidermidis. Description: Antibacterial activity against coagulase-negative Staphylococcus epidermidis 057 after 50 passages by agar dilution method. Put shortly:
as §1

For `COc1cc(Cc2cnc(N)nc2N)cc(/C=C/C(=O)N2N=Cc3ccccc3C2c2cnc(N(C)C)nc2)c1OC` (centres undefined), the MIC (in [1]; with Staphylococcus aureus [2]; in [3]; in assay [4]) was above 128 µg/mL in each case.

Turning to `COc1cc(Cc2cnc(N)nc2N)cc(/C=C/C(=O)N2N=Cc3ccccc3C2c2cnc(N3CCOCC3)nc2)c1OC` (centres undefined), the MIC in [5] was above 128 µg/mL; in the assay on Staphylococcus aureus [6] it was 128 µg/mL (≈ 211 µM); against Staphylococcus aureus [7] it was 128 µg/mL (≈ 211 µM).

`COc1ncc(C2c3ccccc3C=NN2C(=O)/C=C/c2cc(Cc3cnc(N)nc3N)cc(OC)c2OC)cn1` (centres undefined): the MIC is above 128 µg/mL in the assay on Staphylococcus aureus [8] and 128 µg/mL (≈ 232 µM) in [9].
